We go through four compounds from ChEMBL document CHEMBL1146073, “A pyridazine series of alpha2/alpha3 subtype selective GABA A agonists for the treatment of anxiety” (J Med Chem, 2006).

In data set [1] the target is GABA-A receptor; alpha-3/beta-3/gamma-2 (Homo sapiens) (UniProt P18507+P28472+P34903). Put plainly: Efficacy against recombinant human GABA-Aalpha3 plus beta-3-gamma-2 expressed in L(tk-) cells by whole cell patch clamp method relative to chlordiazepoxide. The data set is classed as functional, cell-based. In a few lines:
(§1)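 Whole-cell patch clamp on αxβ3γ2 receptors stably expressed in L(tk-) cells, measuring the effect on current evoked by an EC20-equivalent of GABA. Reported relative to full agonist chlordiazepoxide (=1.0), or as direct percent modulation of the EC20 control, with inverse agonism given as percent. Mean of at least four independent experiments.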
For orientation: In patch-clamp work, channel activity is measured electrically.

The target in data set [2] is GABA-A receptor; alpha-2/beta-3/gamma-2 (Homo sapiens) (UniProt P18507+P28472+P47869). Put plainly: Efficacy against recombinant human GABA-Aalpha2 plus beta-3-gamma-2 expressed in L(tk-) cells by whole cell patch clamp method relative to chlordiazepoxide. The data set is classed as functional, cell-based. The procedure, abridged:
as §1

The target in data set [3] is T1, GABA-A receptor; alpha-1/beta-3/gamma-2 (Homo sapiens, UniProt P14867+P18507+P28472).
T1 sequence (P14867 whole entry): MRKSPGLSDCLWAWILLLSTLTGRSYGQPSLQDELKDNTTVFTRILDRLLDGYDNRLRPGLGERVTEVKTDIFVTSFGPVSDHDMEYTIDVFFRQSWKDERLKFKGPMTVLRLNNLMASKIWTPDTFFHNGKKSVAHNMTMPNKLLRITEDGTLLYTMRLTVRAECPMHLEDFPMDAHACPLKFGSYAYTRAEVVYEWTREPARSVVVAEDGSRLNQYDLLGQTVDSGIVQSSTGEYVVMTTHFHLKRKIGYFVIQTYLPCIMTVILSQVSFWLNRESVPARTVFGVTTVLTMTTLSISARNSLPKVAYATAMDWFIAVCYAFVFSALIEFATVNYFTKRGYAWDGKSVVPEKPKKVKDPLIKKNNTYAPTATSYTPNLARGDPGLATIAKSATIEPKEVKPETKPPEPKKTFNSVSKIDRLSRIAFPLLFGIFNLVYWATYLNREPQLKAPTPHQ
T1 sequence (P18507 whole entry): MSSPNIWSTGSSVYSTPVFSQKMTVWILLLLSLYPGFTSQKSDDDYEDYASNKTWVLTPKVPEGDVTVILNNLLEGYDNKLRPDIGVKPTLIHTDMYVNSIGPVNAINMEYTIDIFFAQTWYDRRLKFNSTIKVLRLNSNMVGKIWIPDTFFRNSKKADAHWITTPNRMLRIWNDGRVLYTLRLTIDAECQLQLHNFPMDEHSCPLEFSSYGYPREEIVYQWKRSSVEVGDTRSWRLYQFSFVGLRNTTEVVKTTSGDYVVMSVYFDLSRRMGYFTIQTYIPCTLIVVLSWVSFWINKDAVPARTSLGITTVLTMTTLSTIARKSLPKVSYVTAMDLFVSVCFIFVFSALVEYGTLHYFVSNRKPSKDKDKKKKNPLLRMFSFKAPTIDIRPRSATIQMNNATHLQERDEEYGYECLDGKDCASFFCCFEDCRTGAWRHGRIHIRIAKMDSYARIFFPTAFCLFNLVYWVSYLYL
T1 sequence (P28472 whole entry): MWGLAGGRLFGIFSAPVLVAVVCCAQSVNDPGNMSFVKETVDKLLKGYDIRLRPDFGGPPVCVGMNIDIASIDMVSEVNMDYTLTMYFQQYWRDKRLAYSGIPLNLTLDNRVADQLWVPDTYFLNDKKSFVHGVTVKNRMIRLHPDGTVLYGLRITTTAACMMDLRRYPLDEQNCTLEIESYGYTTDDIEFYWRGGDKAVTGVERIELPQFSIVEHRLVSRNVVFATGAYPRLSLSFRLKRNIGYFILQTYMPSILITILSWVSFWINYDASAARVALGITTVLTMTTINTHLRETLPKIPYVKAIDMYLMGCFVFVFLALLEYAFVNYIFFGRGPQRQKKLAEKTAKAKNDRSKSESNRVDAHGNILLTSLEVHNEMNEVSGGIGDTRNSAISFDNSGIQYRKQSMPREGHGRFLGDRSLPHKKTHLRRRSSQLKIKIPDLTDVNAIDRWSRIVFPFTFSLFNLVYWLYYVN
Put plainly: Displacement of [3H]Ro-151788 from recombinant human GABA-Aalpha1 receptor plus beta3gamma2. The data set is classed as protein-complex assay. The procedure, abridged: (§2)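 Benzodiazepine-site binding on stably transfected αxβ3γ2 receptors (x = 1, 2, 3 or 5). Inhibition curves run with [3H]Ro15-1788 at roughly twice its Kd. Ki derived by Cheng-Prusoff equation. Mean of three to six determinations.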

Data set [4] in a line: Stability in human assessed as liver microsomal turnover. The format is ADME, Microsome. To be noted: liver microsomes, read-out: Stability. In a few lines: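 Test compound at 1 µM, with diazepam as control, incubated 0.25 h with pooled liver microsomes at 0.5 mg/mL protein. Compound remaining quantified by LC/MS/MS. Turnover is the mean of three determinations.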
Data set [5] concerns the target T2, GABA-A receptor; alpha-3/beta-3/gamma-2 (Homo sapiens, UniProt P18507+P28472+P34903).
T2 sequence (P18507 whole entry): T1 sequence (P18507 whole entry)
T2 sequence (P28472 whole entry): T1 sequence (P28472 whole entry)
T2 sequence (P34903 whole entry): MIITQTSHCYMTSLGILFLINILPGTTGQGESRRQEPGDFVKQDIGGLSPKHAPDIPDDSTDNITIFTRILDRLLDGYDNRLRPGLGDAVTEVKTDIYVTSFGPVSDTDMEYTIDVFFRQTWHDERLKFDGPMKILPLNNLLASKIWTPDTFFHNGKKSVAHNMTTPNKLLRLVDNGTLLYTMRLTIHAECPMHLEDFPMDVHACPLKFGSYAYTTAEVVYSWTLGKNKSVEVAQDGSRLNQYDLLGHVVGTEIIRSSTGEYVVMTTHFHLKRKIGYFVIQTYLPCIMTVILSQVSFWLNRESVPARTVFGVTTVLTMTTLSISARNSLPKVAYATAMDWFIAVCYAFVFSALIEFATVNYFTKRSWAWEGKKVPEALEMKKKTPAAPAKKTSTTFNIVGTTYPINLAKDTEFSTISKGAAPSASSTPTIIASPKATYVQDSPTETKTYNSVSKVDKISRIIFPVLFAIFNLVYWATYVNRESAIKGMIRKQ
Put plainly: Displacement of [3H]Ro-151788 from recombinant human GABA-Aalpha3 receptor plus beta3gamma2. The data set is classed as protein-complex assay. In a few lines: as §2
In general terms: Displacement assays read how much labelled ligand stays bound in the presence of the test substance.

In data set [6] the target is GABA-A receptor; anion channel (Rattus norvegicus) (UniProt O09028+P15431+P18506+P18508+P19969+P20236+P23574+P23576+P28471+P28473+P30191+P62813+P63079+P63138+Q91ZM7+Q9ES14). Put plainly: Receptor occupancy in vivo by displacement of [3H]Ro 15-1788 binding from GABA-A receptor in rat, po. The format is functional, organism-based. The procedure, abridged: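 Rat in vivo occupancy measured by [3H]Ro 15-1788 binding after oral dosing. Rats taken as a subgroup after the plus-maze trial, i.e. 30 min post-dose or later. ED50 derived from dose-dependent occupancy. Mean ± SEM, n = 5-10/group.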

The nature of data set [7]: Half life in rat. The format is ADME, organism-based. To be noted: in vivo. The procedure, abridged: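 Pharmacokinetics from six animals per species: three dosed iv and three dosed po.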

Broadly, the Ki is a dissociation constant, usually derived from enzyme kinetics or from competition with a known ligand. As to `Fc1cnc(-c2cc(-c3cnnc(-c4c(F)cc(F)cc4F)c3)ccc2F)c(F)c1`, the Efficacy in data set [1] is 0.4; in data set [2] it was 0.36. Besides, the Ki in data set [3] was found to be 2.6 nM; in data set [5], 5 nM. In data set [4], the metabolised was 7%. Moreover, the Activity in data set [6] amounted to 0.7 mg/kg.

Usually half-life stands for how long it takes for the measured level to halve. Lower therefore signals fast loss. Take `Fc1cnc(-c2cc(-c3cnnc(-c4c(F)cncc4F)c3)ccc2F)c(F)c1`: the Efficacy in data set [1] was determined as 0.39; in data set [2], 0.28. Besides, the inhibition constant (Ki) in data set [3] stood at 1.8 nM; in data set [5] it was 6.3 nM. Moreover, the half-life in data set [7] is 1.6 h. In addition, the metabolised in data set [4] is 3%. The Occ50 in data set [6] was found to be 0.22 mg/kg.

For `Fc1cnc(-c2cc(-c3ccc(F)c(-c4ncc(F)cc4F)c3)cnn2)c(F)c1`, the figures for the Efficacy in data set [1] and in data set [2] were 0.44 and 0.12, respectively. The Ki in data set [3] came out at 1.5 nM; in data set [5], 8.5 nM. Further, in data set [7], the half-life was 53 h. Moreover, in data set [4], the metabolised was 3%. The same compound showed an Occ50 in data set [6] of 0.52 mg/kg.

Turning to `Fc1cnc(-c2cc(-c3ccc(F)c(-c4ncccc4F)c3)cnn2)c(F)c1`, the Efficacy in data set [1] came to 0.7; in data set [2], 0.43. Besides, the values for the Ki in data set [3] and in data set [5] were 0.5 nM and 2 nM, respectively. Besides, in data set [7], the half-life was 10 h. Besides, the metabolised in data set [4] was 6%. Moreover, the Occ50 in data set [6] was found to be 0.09 mg/kg.
